Structures are written as SMILES.

The values that follow come from ChEMBL document CHEMBL4513216, “Probing the Open Global Health Chemical Diversity Library for Multistage-Active Starting Points for Next-Generation Antimalarials” (ACS Infect Dis, 2020).

This data set can be described thus: Toxicity liver stage against HepG2, at 10uM. Format: cell-based. Also on record: test concentration 10 uM, cell line HepG2-A16-CD81EGFP. Conditions: human, HepG2-A16-CD81EGFP cells; read-out: INHIBITION
A digest of the protocol: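 Uninfected HepG2-A16-CD81EGFP cells, 3 × 10^3 per well, 1536-well, plated on prespotted compound at 10 μM final, parasite-free screening media added to match infected plates; puromycin 10 μM positive, DMSO 0.5% negative; run in parallel with 48 h PbLuc assay at 37 °C, 5% CO2; viability by CellTiter-Glo luminescence, normalized to controls.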
On to `Cc1cc(S(=O)(=O)N2CC[C@@H](O)C2)c(Cl)cc1F`, for which the cytotoxicity at 10 µM was -8.59%.
Consider `CC(C)CC(=O)Nc1cc(C(=O)N(C)C(C)C)ccc1Cl`, for which the cytotoxicity at 10 µM was -7.62%.
Consider `Cc1c(CN2CCc3[nH]cnc3C2C2CC2)[nH]c2ccc(F)cc12` (stereo not given), for which the cytotoxicity at 10 µM stood at 10.8%.
The result for `CC(=O)N1CCCC2(CCN(c3ccccc3)C2=O)C1` (stereo not given) reads 1.91%; that for `COc1ccccc1CC(=O)NC(CC(=O)O)c1ccc(F)cc1` (stereo not given), -4.24%; that for `CNC(=O)[C@@]12CCO[C@@H]1CCN(S(=O)(=O)c1cc(C)cc(C)c1)C2`, -73.5%.
`Cc1ccc(-c2nc(CNC(C)Cn3cccn3)cs2)o1` (stereo not given): the cytotoxicity at 10 µM was -7.82%.
For the compound `Cc1cccc(NCC(=O)Nc2cc(F)ccc2F)c1C(N)=O`, the cytotoxicity at 10 µM was 7.53%.
As to `CCN(CC)Cc1ccc(C(=O)N2CCCC2c2cnn(C)c2)o1` (stereo not given), the cytotoxicity at 10 µM came to 3.51%.
Take `COCC(=O)N1C[C@@H](c2cccc(F)c2)[C@H]2[C@H]1CCCCCN2C(C)=O`: the cytotoxicity at 10 µM came out at 4.22%.
For the compound `CCCC(=O)N1CCC(c2nn(C)c(=O)n2-c2ccccc2)CC1`, the cytotoxicity at 10 µM came to 5.91%.
As to `NS(=O)(=O)CCNC(=O)c1ccc(-c2ccc(F)cc2)cc1F`, the cytotoxicity at 10 µM is -3.62%.
As for `Cn1ccnc1CN1C[C@@H](CN2CCCCC2)[C@@H](CO)C1`, the cytotoxicity at 10 µM was 11.7%.
For `O=C(NCCc1ccccc1)NCCN1CCC(c2cccs2)CC1` the value was -4.16%; for `Cc1cc(C(=O)N[C@H]2Cc3ccccc3[C@@H]2N)c(=O)[nH]c1C`, 11.2%.
In the case of `Cc1cc(C2CCCN(C(=O)c3ccc(Cl)o3)C2)n[nH]1` (stereo not given), the cytotoxicity at 10 µM was -5.02%.
For `Cc1nc(C)n(CC2CCCN(c3ccc(C#N)cn3)C2)n1` (stereo not given) the value was -9.67%.
Turning to `Cc1ccc(N2C[C@H]3OCC[C@H]3[C@H](C(=O)NCC3CC3)C2)nn1`, the cytotoxicity at 10 µM is -75.7%.
For `CC(C)[C@H](N)C(=O)N1CCSc2ccccc2C1`, the cytotoxicity at 10 µM was -5.53%.
For `COCCC(=O)N1Cc2ccccc2OC2(CCOCC2)C1` the value was -2.53%; for `CC(C)(C)NC(=O)c1cccc(CN2CCS(=O)(=O)CC2)c1`, 4.5%; for `Cc1ccc2c(c1)C(=O)NCC1(CCN(C(=O)c3cc(C)no3)CC1)O2`, -20.8%.
For the compound `CC1(C)CN(Cc2csc(CS(C)(=O)=O)n2)Cc2ccccc21`, the cytotoxicity at 10 µM was 6.38%.
For `N#Cc1cccnc1NCc1cccc(C(=O)NCC2CCCCO2)c1` (stereo not given), the cytotoxicity at 10 µM came out at 5%.
`Cc1cnc2c(S(=O)(=O)NCC3CCOC3)cccc2c1` (stereo not given): the cytotoxicity at 10 µM is -6.94%.
Turning to `COc1cccc(S(=O)(=O)N2C[C@@H](N(C)C)[C@H](C(C)C)C2)c1`, the cytotoxicity at 10 µM is -51.2%.
For `CC(=O)N1CCCN(C(=O)NCc2ccccn2)CC1` the value was -7.37%.
For `CC(C)(C)C(=O)N1CCC2(CC1)CC(Oc1ccccc1)CO2` (stereo not given), the cytotoxicity at 10 µM turned out to be 4.12%.
The result for `CC(Cn1cccn1)NC(=O)C1=Cc2ccccc2OC1` (stereo not given) reads 2.86%; that for `CSCCCN1CCC(c2nnc(Cn3ccnc3)n2C2CC2)CC1`, 0.872%; that for `COc1cccc(CN2CCC3(CCN(c4ncc(C)cn4)C3)C2=O)c1` (stereo not given), -0.265%.
For `Cc1cc(NCCNc2cccnc2)nc(-c2ccccc2O)n1` the value was 47.9%.
For the compound `Cc1cnn(CCNCC(O)COc2ccc(Cl)cc2Cl)c1` (stereo not given), the cytotoxicity at 10 µM is -1.76%.
`c1cc(CNCc2ccc(-n3cncn3)nc2)cc(OC2CCCC2)c1`: the cytotoxicity at 10 µM was found to be 2.3%.
On to `CC(Cc1ccco1)NC(=O)C1=NN(c2ccccc2)C(=O)CC1` (stereo not given), for which the cytotoxicity at 10 µM came to 0.537%.
With `CNC(=O)CC1c2cccnc2C(=O)N1Cc1ccccc1` (stereo not given), the cytotoxicity at 10 µM is -2.51%.
`CC(C)c1cc(NC(=O)Cn2cnc3ccccc3c2=O)[nH]n1`: the cytotoxicity at 10 µM is -168%.
For `Cn1nc(C(=O)N2CCCC2)c(F)c1NC(=O)Cc1ccccc1`, the cytotoxicity at 10 µM came out at 1.41%.
For the compound `CCN(CC1CCOC1)C(=O)Cn1nnn(-c2cccs2)c1=O` (stereo not given), the cytotoxicity at 10 µM was -49.7%.
Turning to `c1ccc(-c2cnc(CNC3CCc4ncnn4C3)o2)cc1` (stereo not given), the cytotoxicity at 10 µM is -3.78%.
On to `CN(C)C(C(=O)NCCn1cccc1)c1cccc(F)c1` (stereo not given), for which the cytotoxicity at 10 µM was -1.23%.
With `CCc1cccc(NC(=O)N2CCn3cnc(COC)c3C2)c1`, the cytotoxicity at 10 µM came out at 5.35%.
The result for `COc1ccc(CN2C[C@@H](CN(C)C)[C@@H](CO)C2)cc1OC` reads -1.19%; that for `CC(C)CC(=O)Nc1c(-c2ccc(F)cc2)ncn1C`, 5.87%; that for `CC(C)c1cc(C(F)(F)F)n2nc(C3CCN(S(C)(=O)=O)C3)cc2n1` (stereo not given), -1.14%.
As to `CC(C)C(C(=O)N1CCCN(Cc2cnn(C)c2)CC1)n1cncn1` (stereo not given), the cytotoxicity at 10 µM was -4.52%.
`O=C(CO)N1CCOC2(CCCN(c3ncc(F)cn3)C2)C1` (stereo not given): the cytotoxicity at 10 µM was found to be 12.4%.
On to `COC(=O)c1ccc(C)c(N2CCNC2=O)c1`, for which the cytotoxicity at 10 µM amounted to 9.81%.
In the case of `CC(C)n1ncc2cc(NC(=O)N3CCC(CO)CC3)cnc21`, the cytotoxicity at 10 µM was -14.5%.
Regarding `CN1CC2(CCNCC2)CC1C(=O)NCCCNc1cccnc1` (stereo not given), the cytotoxicity at 10 µM came out at 6.24%.
The result for `Cc1cc(C(C)NC(=O)c2cnc3onc(C)c3c2)c(C)o1` (stereo not given) reads 6.15%; that for `O=C1CC[C@@H](C(=O)N2CCc3[nH]nc(COc4cccc(Cl)c4)c3C2)N1`, -52.1%.
With `O=c1[nH]nc2n1CCN(S(=O)(=O)c1ccccc1Cl)C2`, the cytotoxicity at 10 µM was 3.61%.
As for `O[C@@H]1CC(CNCc2ccc(F)cc2)(COc2cccnc2)C[C@@H]1O` (stereo not given in full), the cytotoxicity at 10 µM is -10.8%.
Turning to `O=c1c(S(=O)(=O)N2CCCCC2)cccn1Cc1ccccc1Cl`, the cytotoxicity at 10 µM was 10.6%.
Take `Cc1nccc(NCc2cc3n(n2)CCCN(C(=O)C2CCC2)C3)n1`: the cytotoxicity at 10 µM was -128%.
As for `CN(C(=O)[C@H]1CSCN1C(=O)OC(C)(C)C)C1CC1`, the cytotoxicity at 10 µM worked out at 15.4%.
Turning to `CC(C)Cc1noc(CN2CCCN(C(=O)c3cccc(Cl)c3)CC2)n1`, the cytotoxicity at 10 µM was -2.34%.
For `Cc1cccc(OCCN2CCC(c3ccnn3CCO)CC2)c1`, the cytotoxicity at 10 µM is -4.87%.
Consider `Cn1cc(CN2CCC3(CC(=O)N(c4ccc5c(c4)OCO5)C3)C2)cn1` (stereo not given), for which the cytotoxicity at 10 µM was -4.97%.
Turning to `CC(=O)NCCCNCc1c(C)nn(CC(C)C)c1N(C)C`, the cytotoxicity at 10 µM came out at 6.47%.
`CCc1n[nH]c(C2CN(Cc3csc(C4CCCC4)n3)CCO2)n1` (stereo not given): the cytotoxicity at 10 µM was -14.6%.
In the case of `Cn1ncc2c(=O)[nH]c(CN3CCCC3c3ccsc3)nc21` (stereo not given), the cytotoxicity at 10 µM was -18%.
For `CCN(C(C)=O)C1CCN(c2nccc(C3CCCC3)n2)C1` (stereo not given), the cytotoxicity at 10 µM is -5.35%.
Take `Cc1cc(CN2CCC(N(C)Cc3noc(C4CC4)n3)C2)no1` (stereo not given): the cytotoxicity at 10 µM was found to be 5.35%.
As to `CCN1CCC(N2C[C@@H](C(=O)O)[C@H](c3cccc(OC)c3)C2)CC1`, the cytotoxicity at 10 µM is -2.85%.
Consider `COc1ccc(C)cc1C(C)NC(=O)Cn1ccc(=O)n(C)c1=O` (stereo not given), for which the cytotoxicity at 10 µM is -1.59%.
On to `Cc1ccc(-c2noc(C(C)(C)NS(C)(=O)=O)n2)cc1F`, for which the cytotoxicity at 10 µM stood at 2.77%.
For the compound `CCc1nccn1C1CCCN(C(=O)c2c(C)nsc2NC)C1` (stereo not given), the cytotoxicity at 10 µM is -5.86%.
Turning to `Cc1cc(C)c(CNc2ncnc3ccsc23)c(=O)[nH]1`, the cytotoxicity at 10 µM came out at 15.9%.
Regarding `COCC(=O)N(Cc1ccc2[nH]ccc2c1)C1CC1`, the cytotoxicity at 10 µM is -2.46%.
Turning to `COc1cc(C)ccc1S(=O)(=O)N1CC[C@](C)(O)[C@H](C)C1`, the cytotoxicity at 10 µM stood at 7.52%.
In the case of `CN1CCN(C[C@H]2CC[C@@H](Cc3ccc(CN4CCCC4)cc3)O2)CC1`, the cytotoxicity at 10 µM is -7.32%.
`Cc1noc(NC(=O)CCNC(=O)c2ccc(Br)cc2)n1`: the cytotoxicity at 10 µM was 0.449%.
Turning to `Cc1cc2c(=O)n3c(nc2s1)CCN(C(=O)c1ccncc1)CC3`, the cytotoxicity at 10 µM was determined as 1.08%.
For the compound `Cc1cc(CN2CCN(CC(O)c3ccc(C)c(C)c3)CC2)no1` (stereo not given), the cytotoxicity at 10 µM was -2.96%.
Consider `CC1CCCCN1C(=O)COc1nc(Cc2ccc(F)cc2)no1` (stereo not given), for which the cytotoxicity at 10 µM came out at 1.43%.
Take `COCC(=O)N1CCCC1c1nc(O)cc(C(C)C)n1` (stereo not given): the cytotoxicity at 10 µM was -15.5%.
Turning to `CC(C)n1ncc2c1NC(=O)CC21C(=O)Nc2c(Cl)ccc(Cl)c21` (stereo not given), the cytotoxicity at 10 µM is 1.19%.
Take `CC(CNC(=O)CCCn1cncn1)N1CCc2ccccc2C1` (stereo not given): the cytotoxicity at 10 µM was -130%.
With `CN(Cc1ccc(C2CC(=O)Nc3cc4[nH]ncc4cc32)o1)S(C)(=O)=O` (stereo not given), the cytotoxicity at 10 µM turned out to be 34.1%.
The result for `CC(C)(CNC(=O)C1CCCN1S(C)(=O)=O)N1CCOCC1` (stereo not given) reads 2.72%.
As to `CCCN1CCC(Cc2nc(CN3CCN(C)CC3)no2)CC1`, the cytotoxicity at 10 µM was 1.25%.
`CC(=O)Nc1ncc(S(=O)(=O)Nc2ccccc2F)s1`: the cytotoxicity at 10 µM came to 14.4%.
For `COc1ccc([C@@H]2NC(=O)N[C@H]3OCCC[C@H]32)cc1` the value was 1.49%; for `Clc1cccc(N2CCC(NCc3cc[nH]n3)C2)c1` (stereo not given), 4.01%; for `CCCc1cncnc1N1CCC2(CCC(=O)N(C3CCCC3)C2)CC1`, 2.61%.
As for `Cc1nc(C(C)(C)NC(=O)Nc2ccccc2)no1`, the cytotoxicity at 10 µM is -1.48%.
As to `CN(C)C(=O)[C@@H]1CCO[C@@H]2CCN(Cc3ccc4c(c3)OCO4)C[C@@H]21`, the cytotoxicity at 10 µM is -3.76%.
`Cn1c(C2CC2)nc2c1CCN(CCOc1ccccc1C#N)C2`: the cytotoxicity at 10 µM was -29.8%.
The result for `CC(=O)N1CCN(Cc2nccs2)CC2(CC(=O)N(C)C2)C1` (stereo not given) reads 3.03%.
`CCc1noc(CSc2n[nH]c(-c3ccccn3)n2)n1`: the cytotoxicity at 10 µM is 5.49%.
`COCCNc1c(-c2ccc(C)cc2)c(=O)c1=O`: the cytotoxicity at 10 µM is -5.15%.
Turning to `Cc1noc(C)c1C(=O)N(C)Cc1nc(-c2ccccn2)no1`, the cytotoxicity at 10 µM is -6.23%.
For the compound `CN(C)S(=O)(=O)NC1CC(=O)N(c2ccccc2Cl)C1` (stereo not given), the cytotoxicity at 10 µM came to 3.57%.
